# Published values from different studies.
# Lines come from different studies, so protocols differ.
# Target: Focal adhesion kinase 1 (PTK2, Homo sapiens, UniProt Q05397)
Structure (SMILES),assay,conditions,measurement,value
Cc1ccc(C(=O)Nc2ccc(CN3CCN(C)CC3)c(C(F)(F)F)c2)cc1C#Cc1cnc2cccnn12,"enzyme activity, inhibitor",23.5 nM,remaining activity,100%
C[C@H](c1cccc(C#N)c1)n1cc(Cl)cc(C(N)=O)c1=N,"cell-free assay, competition with immobilised ligand",1 µM,remaining binding,100%
C=CC(=O)Nc1cc(Nc2nccc(Nc3cc(Cl)c(F)cc3C(C)(C)O)n2)c(OC)cc1N1CC[C@@H](N(C)C)C1,"enzyme activity, inhibitor",1 µM,inhibition,74%
Cc1cnn2ncc(-c3ccnc(N(C)C)n3)c2c1,cell-free assay,1 µM,remaining signal,92%
O=c1nc(-c2ccccn2)sc2ccccc12,"binding, competition with immobilised ligand",1 µM,remaining binding,90%
Cc1ccc(Nc2nccc(N(C)c3ccc4c(C)n(C)nc4c3)n2)cc1S(N)(=O)=O,"enzyme activity, inhibitor",0.3 µM,inhibition,4%
Cc1sc(C(=O)NC2COC2)cc1-n1cc(NC(=O)Nc2c(F)cccc2Cl)cn1,"enzyme activity, inhibitor",10 µM,remaining activity,104%
N#CC1(c2ccccn2)CCN(Cc2cc(C(=O)N3CCCC3)c(=O)n3ccccc23)CC1,"cell-free assay, competition with immobilised ligand",1 µM,remaining binding,89%
CNC(=O)c1cc(Oc2ccc(NC(=O)Nc3ccc(Cl)c(C(F)(F)F)c3)cc2)ccn1,cell-free assay,0.5 µM,remaining signal,102%
F[C@@H]1CCN(c2nccc(-c3cnn4ncccc34)n2)C1,cell-free assay,1 µM,remaining signal,100%
CCCOc1ccc(OC)c(F)c1C(=O)c1ccc(C(=O)N[C@@H]2CNC[C@H]2NC(=O)c2ccc3[nH]ncc3c2)cc1,"enzyme activity, inhibitor",10 µM,remaining activity,103%
COc1cc2nccc(Oc3ccc(NC(=O)c4c5n(n(-c6ccc(F)cc6)c4=O)CCCC5)cc3)c2cc1OC,"enzyme activity, inhibitor",0.1 µM,inhibition,-10%
N#CCCc1ccc2c(c1)-c1[nH]c3ccc([N+](=O)[O-])cc3c1CC(=O)N2,cell-free assay,0.5 µM,remaining signal,82.2%
Cc1nccc(COC(=O)N2C[C@@H]3[C@@H](CNC(=O)c4ccc5[nH]nnc5c4)[C@@H]3C2)n1,"cell-free assay, competition with immobilised ligand",1 µM,remaining binding,100%
CC(C)(C)c1nc(-c2cccc(NS(=O)(=O)c3c(F)cccc3F)c2F)c(-c2ccnc(N)n2)s1,"enzyme activity, inhibitor, radiometric",1 µM,remaining activity,89%
CS(=O)(=O)Nc1cccc(-c2csc(NC(=O)CSc3nc4nccnc4c(=O)n3CCc3ccccc3)n2)c1,"enzyme activity, inhibitor",10 µM,inhibition,2%
CC(=O)N1CCC(c2ccc(C(=O)NC(=N)N)cc2C(F)(F)F)CC1,"cell-free assay, competition with immobilised ligand",1 µM,remaining binding,100%
Nc1ncnc2occ(-c3ccc(NC(=O)Nc4cc(C(F)(F)F)ccc4F)cc3)c12,"cell-free assay, inhibitor",20 µM,remaining signal,0.1%
CCS(=O)(=O)c1cc2cc(C[C@](O)(CC(C)(C)c3ccc(F)cc3C(N)=O)C(F)(F)F)[nH]c2cn1,"cell-free assay, competition with immobilised ligand",1 µM,remaining binding,97%
COc1cc2ncnc(Nc3ccc(Oc4ccccc4)c(C)c3C)c2cc1OC,"enzyme activity, inhibitor",1 µM,inhibition,-1%
COc1cc(-c2cc(-c3ccc(N4CCNCC4)cc3)cnc2C)cc(OC)c1OC,"enzyme activity, inhibitor",0.1 µM,inhibition,26%
Cc1ccc(C(=O)NCc2ccsc2)cc1C#Cc1cn(C(C)C)c2ncnc(N)c12,"enzyme activity, inhibitor",1 µM,activity vs control,79%
Cc1nc(C2CCN(C(=O)c3ccc(OC(F)(F)F)cc3N)CC2)c2ncc(N3CCN(C)CC3)cc2n1,"cell-free assay, competition with immobilised ligand",1 µM,remaining binding,91%
Cc1cc(NC(=O)c2cccc3cc(-c4cccc5[nH]nc(N)c45)ccc23)ccc1F,"enzyme activity, inhibitor",0.1 µM,activity vs control,98%
CC1=C(C#N)C(c2ccc3c(c2)c(NC(=O)c2ccccc2C)nn3C)C(C#N)=C(C)N1,"cell-free assay, competition with immobilised ligand",1 µM,remaining binding,94%
Nc1nc(Nc2ccc(S(N)(=O)=O)cc2)nn1C(=O)c1c(F)cccc1F,cell-free assay,0.5 µM,remaining signal,95.5%
COc1cc(Cl)c(C(=O)N[C@@H](CN[C@H]2CC[C@@H](N)CC2)Cc2ccc(C#N)cc2)cc1-c1ccc(CN[C@H](C)c2ccc(C)cc2)o1,"enzyme activity, inhibitor",1 µM,remaining activity,100%
O=C(Nc1cnn(-c2csc(C(=O)NC3COC3)c2)c1)Nc1ccccc1Cl,"enzyme activity, inhibitor",5 µM,remaining activity,95.7%
Cc1[nH]c(/C=C2\C(=O)Nc3ccc(F)cc32)c(C)c1C(=O)N[C@H]1CCN(C(=O)N(C)C)C1,"enzyme activity, inhibitor",1 µM,remaining activity,27%
CCCS(=O)(=O)Nc1ccc(F)c(C(=O)c2c[nH]c3ncc(-c4ccc(Cl)cc4)cc23)c1F,"enzyme activity, inhibitor",1 µM,inhibition,< 10%
